# In the library only some 2.3% were active in any assay of this set; here they are far more common.
# MC4R antag cAMP = MC4R antagonists of cAMP signaling, primary screen, cell-based, TR-FRET, antagonist arm of biased-ligand search | MC4R-expressing cells, MTII-stimulated cAMP, LANCE TR-FRET | inhibition, % at 6.5 µM | hit rate 0.48% among 360,000 | AID 540295, 2011;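 active means inhibition above its plate's cutoff, the mean of tested wells on that plate plus 3 SD, cut at about 29% in these data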
# Target sequence (P32245 whole entry, looked up): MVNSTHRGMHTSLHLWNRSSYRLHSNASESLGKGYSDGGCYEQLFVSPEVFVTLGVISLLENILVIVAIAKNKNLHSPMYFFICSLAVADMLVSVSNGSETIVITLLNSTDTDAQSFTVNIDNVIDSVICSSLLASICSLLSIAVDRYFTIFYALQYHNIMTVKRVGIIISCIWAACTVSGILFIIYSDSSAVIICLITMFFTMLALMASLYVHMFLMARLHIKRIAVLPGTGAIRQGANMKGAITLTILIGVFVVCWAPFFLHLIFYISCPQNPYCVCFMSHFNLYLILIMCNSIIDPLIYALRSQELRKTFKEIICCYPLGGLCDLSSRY
#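 System: U2OS cells stably expressing human melanocortin 4 receptor (MC4R). Reagent: Melanotan II challenge after compound preincubation. Doses: 6.5 µM. Times: 30-min compound, 1-h challenge, 1-h detection, room temperature. Measured by: TR-FRET with Eu-cAMP and labeled anti-cAMP, 671 nm. Replicates: singlicate.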
# bovine MsrA act = bovine MsrA enzyme activators, primary screen, biochemical, absorbance, HTS; Methionine sulfoxide reductase A (Bos taurus); purified bovine MsrA, absorbance read-out; activation, % at 10.6 µM; hit rate 0.3% among 360,000; AID 602163, 2012; in the data active means activation above about 7.5%
# MsrA inhibitor = bovine MsrA enzyme inhibitors, primary screen, biochemical, absorbance, HTS; hit rate 0.75% among 360,000; inhibition, % at 15.5 µM; purified bovine MsrA, absorbance read-out; Methionine sulfoxide reductase A (Bos taurus); in the data active means inhibition above about 4.5%
# MC4R barr agon = MC4R agonists recruiting beta-arrestin, primary screen, cell-based, luminescence, agonist arm of biased-ligand search. activation, % at 8.9 µM. hit rate 0.98% among 360,000. U2OS MC4R beta-arrestin complementation; percent of melanotan II response, DMSO zero;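 active means activation above a per-plate cutoff, the mean activation of sample wells on that plate plus 3 SD, cut at about 8% in these data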
# MC4R barr ag = MC4R beta-arrestin agonists, retest, confirmation, cell-based, luminescence, U2OS; activation, % at 8.9 µM; shares compounds with MC4R barr agon; U2OS MC4R beta-arrestin recruitment; scaled DMSO 0%, Melanotan II 100%; hit rate 31% among 2,400;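 active means mean activation across replicates above the hit cutoff set in the earlier primary screen, cut at about 8% in these data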
# MOR-DOR barr ag = agonists of MOR-DOR heterodimerization, counter-screen for MC4R biased agonist project, cell-based, luminescence | shares compounds with MC4R barr agon | activation, % at 9.2 µM | hit rate 5.8% among 2,400 | AID 602194, 2012 | U2OS PathHunter beta-arrestin, beta-gal luminescence; percent of deltorphin B response, DMSO zero;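 active means mean activation across replicates exceeds the hit threshold derived in the earlier primary screen, cut at about 18% in these data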
# A number is an active result; n = inactive; x = no result shown.
SMILES,MC4R antag cAMP,bovine MsrA act,MsrA inhibitor,MC4R barr agon,MC4R barr ag,MOR-DOR barr ag
COc1cc(C(=S)N2CCCC2)ccc1OS(=O)(=O)c1ccc(NC(C)=O)cc1,n,n,n,n,x,x
Cc1ccc(S(=O)(=O)NCCN2CCNC2=O)cc1,n,n,n,n,x,x
COc1cc(/C=C(/C#N)C(=O)c2c(C)[nH]c3ccccc23)ccc1OCC#N,n,n,n,n,x,x
COc1ccc(/C=C2\N=C(SC)NC2=O)cc1,n,n,n,n,x,x
CCc1nc2ccc(C(=O)Nc3ccc(C(N)=O)cc3)cn2c1N(C)CCC(C)C,n,n,n,n,x,x
COC(=O)c1ccc(NC(C)=O)o1,n,n,n,n,x,x
Cc1cc(NC(=O)c2noc3c2CCCCC3)nn1Cc1ccc(Cl)cc1,n,n,n,12,n,n
CCC(=O)Nc1nnc(SCC(=O)c2ccc3c(c2)Cc2ccccc2-3)s1,n,n,n,18,n,n
COc1ccccc1-c1cc(C(=O)Nc2cc(C)n(Cc3ccc(Cl)cc3)n2)no1,n,n,n,21,15,n
CCN(CC)S(=O)(=O)c1ccc(C)c(NC(=O)CSc2ncc(C(F)(F)F)cc2Cl)c1,n,n,n,9.8,n,n
Cc1ccc(O)c(C(=O)/C=C/c2ccc3c(c2)OCCO3)c1,n,n,n,22,21,n
CC(=O)N1CCCN(Cc2cn(-c3ccc(C)cc3)nc2-c2ccc(F)cc2)CC1,n,n,n,n,x,x
COc1ccc(NC(=O)c2cccc3c(Br)cccc23)cc1,n,n,n,12,n,n
C[C@@H]1CCCCO[C@H](CN(C)Cc2ccc3c(c2)OCO3)[C@H](C)CN([C@@H](C)CO)C(=O)c2cc(NC(=O)c3ccccc3)ccc2O1,n,n,n,n,x,x
CC1CCC(NC(=O)c2nn(C)c(=O)c3ccccc23)CC1 (stereo not drawn),n,n,n,n,x,x
Cc1ccc(NC(=O)c2ccc(NCCc3ccccc3)c([N+](=O)[O-])c2)cc1F,n,n,n,n,x,x
Cc1ccc(S(=O)(=O)Nc2cc(=O)[nH]c(SCc3ccc(Cl)cc3)n2)cc1,n,n,n,18.9,n,n
O=C(NCCN1CCOCC1)c1cc(-c2ccc(F)cc2)nc2ccccc12,n,n,n,n,x,x
FC(F)(F)c1ccc(Cl)c(NC(=S)N/N=C/c2ccccc2C(F)(F)F)c1,n,n,n,n,x,x
C=CCN1C(=O)C(Cc2ccc(OC)cc2)S/C1=N\N=C\c1cccs1 (stereo not drawn),n,n,n,9.9,9.7,n
O=[N+]([O-])c1cc(C(F)(F)F)ccc1NCCc1c[nH]c2ccc(O)cc12,n,n,n,15,n,n

# Assay outcomes deposited in PubChem by The Scripps Research Institute Molecular Screening Center.
